Assays:
[1] = biological target: Multidrug resistance-associated protein 1 (Homo sapiens, UniProt P33527); assay: Inhibition of MRP1 in human NCI-H69AR cells incubated for 180 mins in presence of daunorubicin by flow cytometry analysis; type: cell-based
Summary of the method: (§1)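 H69AR cells (doxorubicin-selected small cell lung cancer, RPMI-1640/20% FBS), about 60,000 per well, preincubated 15 min with compound (100 nM–100 µM added solutions, in unsupplemented medium), then daunorubicin (30 µM solution added); steady state after 180 min, 37 °C, 5% CO2. Cells resuspended; flow cytometry, 488 nm excitation, FL3 (≥670 nm). Reference inhibitor 75 at 10 µM = 100%; Imax relative to it.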

[2] = biological target: T1, MRP1 (Homo sapiens, UniProt P33527); assay: Inhibition of MRP1 in human NCI-H69AR cells at 10 uM incubated for 180 mins in presence of daunorubicin by flow cytometry analysis relative to control; type: cell-based; details: probe daunorubicin; summary of the method: as §1
T1 sequence (P33527 whole entry): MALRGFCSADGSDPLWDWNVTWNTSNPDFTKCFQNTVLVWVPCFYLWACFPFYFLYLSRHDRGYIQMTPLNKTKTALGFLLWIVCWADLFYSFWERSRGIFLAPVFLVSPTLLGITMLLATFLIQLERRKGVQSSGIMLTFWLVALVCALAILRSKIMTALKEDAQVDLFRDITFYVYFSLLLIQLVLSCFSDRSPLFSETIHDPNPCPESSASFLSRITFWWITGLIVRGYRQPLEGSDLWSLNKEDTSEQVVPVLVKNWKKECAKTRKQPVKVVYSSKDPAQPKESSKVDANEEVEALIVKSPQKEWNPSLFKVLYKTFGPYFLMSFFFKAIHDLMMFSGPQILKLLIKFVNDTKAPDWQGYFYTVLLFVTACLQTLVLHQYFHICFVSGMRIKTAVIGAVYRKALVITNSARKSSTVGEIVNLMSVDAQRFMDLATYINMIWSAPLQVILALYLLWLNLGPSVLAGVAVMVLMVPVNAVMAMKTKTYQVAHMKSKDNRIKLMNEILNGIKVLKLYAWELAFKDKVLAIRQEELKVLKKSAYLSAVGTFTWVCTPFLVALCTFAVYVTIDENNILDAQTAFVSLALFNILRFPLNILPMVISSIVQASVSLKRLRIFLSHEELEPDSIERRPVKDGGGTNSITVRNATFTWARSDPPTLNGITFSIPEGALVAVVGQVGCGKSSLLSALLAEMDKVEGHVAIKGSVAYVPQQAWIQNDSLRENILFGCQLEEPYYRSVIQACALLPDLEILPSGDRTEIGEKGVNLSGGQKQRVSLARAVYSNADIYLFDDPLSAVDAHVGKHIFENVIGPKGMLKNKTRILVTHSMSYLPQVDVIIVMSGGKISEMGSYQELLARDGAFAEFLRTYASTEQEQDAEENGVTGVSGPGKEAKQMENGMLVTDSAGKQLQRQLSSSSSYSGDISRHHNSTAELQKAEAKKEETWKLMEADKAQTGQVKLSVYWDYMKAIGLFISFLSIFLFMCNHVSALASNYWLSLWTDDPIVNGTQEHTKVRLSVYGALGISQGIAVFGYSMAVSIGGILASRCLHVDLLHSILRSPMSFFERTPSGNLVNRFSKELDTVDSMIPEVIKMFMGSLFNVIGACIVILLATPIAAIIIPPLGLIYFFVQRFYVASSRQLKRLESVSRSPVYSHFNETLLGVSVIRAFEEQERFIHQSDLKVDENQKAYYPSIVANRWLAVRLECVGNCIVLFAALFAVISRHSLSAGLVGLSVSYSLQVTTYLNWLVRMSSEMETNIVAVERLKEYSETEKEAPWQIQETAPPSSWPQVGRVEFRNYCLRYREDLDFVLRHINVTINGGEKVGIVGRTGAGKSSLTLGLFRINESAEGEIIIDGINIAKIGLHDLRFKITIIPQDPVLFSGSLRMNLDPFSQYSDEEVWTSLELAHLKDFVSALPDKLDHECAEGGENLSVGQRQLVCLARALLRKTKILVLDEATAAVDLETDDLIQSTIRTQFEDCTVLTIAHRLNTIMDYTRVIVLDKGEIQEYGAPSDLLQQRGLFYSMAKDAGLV

[3] = biological target: T2, BCRP (ABCG2) (Homo sapiens, UniProt Q9UNQ0); assay: Inhibition of BCRP (unknown origin) expressed in dog MDCK-II cells at 10 uM using pheophorbide A as substrate preincubated for 20 mins followed by substrate addition and measured after 120 mins by flow cytometry analysis relative to control; type: cell-based; details: probe pheophorbide A
T2 sequence (Q9UNQ0 whole entry): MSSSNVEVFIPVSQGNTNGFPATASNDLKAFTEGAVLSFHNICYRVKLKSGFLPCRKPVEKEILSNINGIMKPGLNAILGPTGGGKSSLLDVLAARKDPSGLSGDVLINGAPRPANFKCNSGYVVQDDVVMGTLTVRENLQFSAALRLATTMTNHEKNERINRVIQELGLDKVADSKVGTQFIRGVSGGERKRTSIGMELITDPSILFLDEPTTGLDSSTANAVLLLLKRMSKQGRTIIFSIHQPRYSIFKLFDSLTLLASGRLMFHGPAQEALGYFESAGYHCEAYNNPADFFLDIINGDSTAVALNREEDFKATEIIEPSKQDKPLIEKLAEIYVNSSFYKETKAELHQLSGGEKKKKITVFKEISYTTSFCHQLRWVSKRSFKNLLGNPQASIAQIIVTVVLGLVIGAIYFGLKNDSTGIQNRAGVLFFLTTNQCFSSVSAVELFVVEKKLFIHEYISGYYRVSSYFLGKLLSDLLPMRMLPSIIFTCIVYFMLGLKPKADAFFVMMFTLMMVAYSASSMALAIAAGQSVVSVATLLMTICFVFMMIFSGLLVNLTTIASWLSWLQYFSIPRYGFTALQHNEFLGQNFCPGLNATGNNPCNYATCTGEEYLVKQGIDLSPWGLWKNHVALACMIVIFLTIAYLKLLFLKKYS
Summary of the method: (§2)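 MDCK II cells transfected with human wild-type BCRP cDNA C-terminally fused to GFP, grown in DMEM/10% FBS. About 45,000 cells per well preincubated 20 min at 37 °C, 5% CO2 with compound (100 nM–100 µM added solutions), then pheophorbide A (5 µM solution added) for 120 min to steady state. Resuspended; flow cytometry, 488 nm excitation, FL3 (≥670 nm); GFP in FL1. Reference inhibitor 24 at 10 µM = 100%.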

[4] = biological target: T3, P-gp (ABCB1) (Homo sapiens, UniProt P08183); assay: Inhibition of P-gp (unknown origin) at 10 uM incubated for 30 mins by calcein AM analysis relative to control; details: probe calcein AM
T3 sequence (P08183 whole entry): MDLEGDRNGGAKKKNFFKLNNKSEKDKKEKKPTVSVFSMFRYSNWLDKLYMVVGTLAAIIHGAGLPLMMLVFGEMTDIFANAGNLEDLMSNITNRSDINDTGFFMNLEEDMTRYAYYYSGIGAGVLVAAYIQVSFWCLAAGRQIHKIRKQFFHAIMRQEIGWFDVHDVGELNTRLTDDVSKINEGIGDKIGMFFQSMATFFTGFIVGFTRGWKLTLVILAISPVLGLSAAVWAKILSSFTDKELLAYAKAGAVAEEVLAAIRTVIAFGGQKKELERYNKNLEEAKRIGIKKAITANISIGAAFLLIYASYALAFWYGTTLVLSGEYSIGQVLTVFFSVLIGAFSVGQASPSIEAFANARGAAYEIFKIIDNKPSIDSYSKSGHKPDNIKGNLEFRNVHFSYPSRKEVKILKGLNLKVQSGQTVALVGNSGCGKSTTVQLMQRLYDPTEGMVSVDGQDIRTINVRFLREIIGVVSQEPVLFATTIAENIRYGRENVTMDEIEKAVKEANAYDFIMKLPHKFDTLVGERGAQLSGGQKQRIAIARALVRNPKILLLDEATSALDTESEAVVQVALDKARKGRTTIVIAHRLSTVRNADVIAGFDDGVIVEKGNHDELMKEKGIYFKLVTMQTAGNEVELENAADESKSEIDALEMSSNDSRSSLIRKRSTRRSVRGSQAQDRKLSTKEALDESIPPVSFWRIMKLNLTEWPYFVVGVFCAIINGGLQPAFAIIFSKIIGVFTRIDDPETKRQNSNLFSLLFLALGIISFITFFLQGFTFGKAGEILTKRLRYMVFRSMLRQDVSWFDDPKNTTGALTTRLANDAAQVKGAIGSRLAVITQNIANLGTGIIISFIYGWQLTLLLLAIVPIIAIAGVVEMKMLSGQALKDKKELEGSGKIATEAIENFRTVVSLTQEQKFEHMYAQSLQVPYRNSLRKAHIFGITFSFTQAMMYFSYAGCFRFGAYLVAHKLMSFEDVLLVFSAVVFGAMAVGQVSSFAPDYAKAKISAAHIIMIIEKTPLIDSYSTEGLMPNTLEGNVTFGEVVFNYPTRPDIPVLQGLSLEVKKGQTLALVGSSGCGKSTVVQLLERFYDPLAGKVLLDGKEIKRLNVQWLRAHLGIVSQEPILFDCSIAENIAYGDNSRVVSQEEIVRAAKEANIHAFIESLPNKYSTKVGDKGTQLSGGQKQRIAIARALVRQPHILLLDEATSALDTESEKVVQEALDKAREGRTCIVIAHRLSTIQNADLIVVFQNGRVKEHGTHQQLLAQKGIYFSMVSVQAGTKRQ
Summary of the method: (§3)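 A2780/ADR cells (doxorubicin-selected, P-gp overexpressing), about 30,000 per well in Krebs-HEPES buffer pH 7.4, incubated 30 min at 37 °C with compound (100 nM–100 µM added solutions). Calcein AM (3.125 µM solution added) then fluorescence read every 60 s at 37 °C, ex 485/em 520 nm; slope over minutes 5–30 plotted vs log concentration. Cyclosporine A 10 µM = 100% inhibition, buffer = 0%.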

[5] = biological target: T4, Broad substrate specificity ATP-binding cassette transporter ABCG2 (Homo sapiens, UniProt Q9UNQ0); assay: Inhibition of BCRP (unknown origin) expressed in dog MDCK-II cells using pheophorbide A as substrate preincubated for 20 mins followed by substrate addition and measured after 120 mins by flow cytometry analysis; type: cell-based; summary of the method: as §2
T4 sequence (Q9UNQ0 whole entry): T2 sequence (Q9UNQ0 whole entry)

[6] = biological target: ATP-dependent translocase ABCB1 (Homo sapiens, UniProt P08183); assay: Inhibition of P-gp (unknown origin) incubated for 30 mins by calcein AM analysis; summary of the method: as §3
Chain of ATP-dependent translocase ABCB1 (P08183 whole entry): as above

[7] = biological target: T3, P-gp (ABCB1); assay: Inhibition of P-gp (unknown origin) expressed in dog MDCK-MDR1cells assessed as maximum inhibition at 10 uM by calcein AM accumulation assay relative to control; type: cell-based; details: MDCK-MDR1 cells, probe calcein AM
[8] = biological target: T1, MRP1; assay: Inhibition of MRP1 in human NCI-H69AR cells assessed as maximum inhibition at 10 uM incubated for 180 mins in presence of daunorubicin by flow cytometry analysis relative to control; type: cell-based; details: probe daunorubicin; summary of the method: as §1

Chain of Multidrug resistance-associated protein 1 (P33527 whole entry): as the sequence (P33527 whole entry) above

| SMILES | IC50 [1] | inhibition at 3 h, 10 µM [2] | inhibition at 2 h, 10 µM [3] | inhibition at 0.5 h, 10 µM [4] | IC50 [5] | IC50 [6] | inhibition at 10 µM [7] | inhibition at 3 h, 10 µM [8] |
| --- | --- | --- | --- | --- | --- | --- | --- | --- |
| N#Cc1c2n(c3c(N4CCN(Cc5ccc6c(c5)OCO6)CC4)ncnc13)CCCC2 | 322 nM | > 25% | > 25% | > 25% | 14600 nM | 13900 nM | – | – |
| N#Cc1cn(-c2ccccc2)c2c(N3CCN(Cc4ccc5c(c4)OCO5)CC3)ncnc12 | 751 nM | > 25% | > 25% | > 25% | – | – | – | – |
| N#Cc1c2n(c3c(N4CCN(c5ccccn5)CC4)ncnc13)CCCC2 | 1020 nM | 25% | > 25% | > 25% | 4860 nM | – | – | – |
| N#Cc1c2n(c3c(N4CCN(C(=O)c5ccco5)CC4)ncnc13)CCCCC2 | 1010 nM | > 25% | > 25% | > 25% | 12900 nM | – | – | – |
| Cn1cc(C#N)c2ncnc(N3CCN(CCc4c[nH]c5ccccc45)CC3)c21 | 337 nM | > 25% | – | – | – | – | – | – |
| N#Cc1cn(Cc2ccccc2)c2c(N3CCN(CCc4c[nH]c5ccccc45)CC3)ncnc12 | 405 nM | > 25% | > 25% | > 25% | 4070 nM | 4480 nM | – | – |
| N#Cc1c2n(c3c(N4CCN(C(=O)c5ccco5)CC4)ncnc13)CCCC2 | 883 nM | > 25% | > 25% | > 25% | 29500 nM | – | – | – |
| c1ccc(N2CCN(c3ncnc4c3[nH]c3ccccc34)CC2)nc1 | 495 nM | > 25% | > 25% | > 25% | 1810 nM | 5000 nM | 30% | – |
| N#Cc1c2n(c3c(N4CCN(CCc5c[nH]c6ccccc56)CC4)ncnc13)CCCCC2 | 289 nM | 25% | > 25% | > 25% | – | 1710 nM | – | – |
| c1ccc(N2CCN(c3ncnc4c3[nH]c3ccccc34)CC2)cc1 | 146 nM | > 25% | > 25% | > 25% | 1100 nM | – | 30% | 60% |
| N#Cc1c2n(c3c(N4CCN(CCc5ccccc5)CC4)ncnc13)CCCC2 | – | – | – | – | – | 9630 nM | – | – |
| CCOc1ccc(-n2cc(C#N)c3ncnc(N4CCN(Cc5ccccc5)CC4)c32)cc1 | 859 nM | > 25% | > 25% | > 25% | – | 7290 nM | – | – |
| CCCn1cc(C#N)c2ncnc(N3CCN(CCc4c[nH]c5ccccc45)CC3)c21 | 468 nM | > 25% | – | – | – | – | – | – |
| N#Cc1cn(-c2ccccc2)c2c(N3CCN(CCc4c[nH]c5ccccc45)CC3)ncnc12 | 328 nM | > 25% | > 25% | > 25% | – | 1280 nM | – | – |
| N#Cc1cn(CCc2ccccc2)c2c(N3CCN(Cc4ccc5c(c4)OCO5)CC3)ncnc12 | 1800 nM | > 25% | > 25% | > 25% | – | – | – | – |
| COc1ccccc1-n1cc(C#N)c2ncnc(N3CCN(Cc4ccccc4)CC3)c21 | 327 nM | > 25% | > 25% | > 25% | 37900 nM | 19100 nM | – | – |
| N#Cc1cn(C2CC2)c2c(N3CCN(CCc4c[nH]c5ccccc45)CC3)ncnc12 | 316 nM | > 25% | > 25% | > 25% | 18900 nM | 3850 nM | – | – |
| N#Cc1cn(CCc2ccccc2)c2c(N3CCN(CCc4c[nH]c5ccccc45)CC3)ncnc12 | 524 nM | > 25% | > 25% | > 25% | 1390 nM | 1640 nM | – | – |
| CCOc1ccc(-n2cc(C#N)c3ncnc(N4CCN(CCc5ccccc5)CC4)c32)cc1 | 1320 nM | > 25% | > 25% | > 25% | – | – | – | – |
| COc1ccccc1-n1cc(C#N)c2ncnc(N3CCN(CCc4ccccc4)CC3)c21 | 638 nM | > 25% | > 25% | > 25% | – | – | – | – |
| N#Cc1c2n(c3c(N4CCN(c5ccccn5)CC4)ncnc13)CCCCC2 | – | 25% | > 25% | > 25% | – | – | – | – |
| N#Cc1c2n(c3c(NCCc4c[nH]c5ccccc45)ncnc13)CCCC2 | 957 nM | 25% | > 25% | > 25% | – | – | – | – |
| CCn1cc(C#N)c2ncnc(N3CCN(CCc4c[nH]c5ccccc45)CC3)c21 | 855 nM | > 25% | > 25% | – | 13800 nM | – | – | – |
| N#Cc1c2n(c3c(N4CCN(Cc5ccc6c(c5)OCO6)CC4)ncnc13)CCCCC2 | 1020 nM | > 25% | > 25% | > 25% | 23700 nM | 5710 nM | – | – |
| N#Cc1c2n(c3c(N4CCN(CCc5ccncc5)CC4)ncnc13)CCCCC2 | 1140 nM | 25% | > 25% | > 25% | 12400 nM | – | – | – |
| N#Cc1c2n(c3c(N4CCN(CCc5ccncc5)CC4)ncnc13)CCCC2 | 672 nM | 25% | > 25% | > 25% | 27800 nM | – | – | – |
